Data published in ChEMBL document CHEMBL3751816, “Design, synthesis and evaluation of acridine derivatives as multi-target Src and MEK kinase inhibitors for anti-tumor treatment” (Bioorg Med Chem, 2016).
Calls of active or inactive are those of the source. No cut-off for these calls is given here.

What was measured:
[1] = test system: K562; experiment: Cytotoxicity against human K562 cells after 48 hrs by MTT assay; type: functional, cell-based; conditions: K562, 48 h
Outline: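 K562 cells in DMEM with 10% FBS, 37 °C, 5% CO2. Seeded at 7×10^5 cells/mL and held 12 h. Compounds in DMSO, diluted to final 0.01–50 µM (final DMSO below 1%), triplicate per concentration, 48 h. Then MTT 4 h at 37 °C, formazan dissolved in DMSO, absorbance read at 495 nm.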

[2] = test system: HepG2; experiment: Cytotoxicity against human HepG2 cells after 48 hrs by MTT assay; type: functional, cell-based; conditions: HepG2, 48 h
Outline: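 HepG-2 cells in DMEM with 10% FBS, 37 °C, 5% CO2. Seeded at 5×10^5 cells/mL for 12 h, then medium removed. Compounds in DMSO diluted to final 0.01–50 µM (DMSO below 1%), triplicate per concentration, 48 h. MTT 4 h at 37 °C, formazan taken up in DMSO, A495 read.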

[3] = molecular target: Proto-oncogene tyrosine-protein kinase Src (Homo sapiens) (UniProt P12931); experiment: Inhibition of Src (unknown origin) at 10 uM after 15 mins by luminescence assay
Outline: (§1)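 Contract-run kinase assay. Enzyme, substrate, ATP and compound (10 µM, in 2.5% DMSO) mixed in pH 7.0 buffer: 50 mM HEPES/NaOH, 0.02% NaN3, 0.01% BSA, orthovanadate, 5 mM MgCl2, 1 mM DTT. Incubated 15 min at room temperature. Detection with streptavidin-XL665 plus TK antibody europium cryptate in KF/EDTA buffer. […]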

[4] = molecular target: T1, Dual specificity mitogen-activated protein kinase kinase; MEK1/2 (Homo sapiens) (UniProt P36507+Q02750); experiment: Inhibition of MEK (unknown origin) at 10 uM after 15 mins by luminescence assay; outline: as §1
[5] = organism: Homo sapiens; experiment: Inhibition of PI3K (unknown origin) at 10 uM after 15 mins by luminescence assay
[6] = molecular target: Proto-oncogene tyrosine-protein kinase Src (Homo sapiens) (UniProt P12931); experiment: Inhibition of Src in human K562 cells assessed as decrease of ERK expression after 48 hrs by Western blot analysis; type: cell-based
Outline: (§2)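 K562 cells treated at 0, 0.5, 2.5, 5 and 10 µM for 48 h at 37 °C. Lysed on ice 30 min in NP-40/HEPES pH 7.9 buffer with phosphatase and protease inhibitors, cleared at 12000 g. Bradford-normalized protein run on SDS–PAGE, transferred to PVDF, and probed for ERK and AKT.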

[7] = molecular target: Proto-oncogene tyrosine-protein kinase Src (Homo sapiens) (UniProt P12931); experiment: Inhibition of Src in human K562 cells assessed as decrease of AKT expression after 48 hrs by Western blot analysis; type: cell-based; outline: as §2
[8] = molecular target: T1, Dual specificity mitogen-activated protein kinase kinase; MEK1/2 (Homo sapiens); experiment: Inhibition of MEK in human K562 cells assessed as decrease of ERK expression after 48 hrs by Western blot analysis; type: cell-based; outline: as §2
[9] = molecular target: T1, Dual specificity mitogen-activated protein kinase kinase; MEK1/2 (Homo sapiens); experiment: Inhibition of MEK in human K562 cells assessed as decrease of AKT expression after 48 hrs by Western blot analysis; type: cell-based; outline: as §2
[10] = test system: K562; experiment: Inhibition of PI3K in human K562 cells assessed as decrease of ERK expression after 48 hrs by Western blot analysis; type: cell-based; outline: as §2
[11] = test system: K562; experiment: Inhibition of PI3K in human K562 cells assessed as decrease of AKT expression after 48 hrs by Western blot analysis; type: cell-based; outline: as §2
[12] = test system: Calf thymus DNA; experiment: Binding affinity to calf thymus DNA at 10 uM by UV-vis spectrophotometric titration analysis; type: nucleic-acid assay; conditions: Bos taurus
[13] = test system: K562; experiment: Induction of apoptosis in human K562 cells after 48 hrs by annexin V-FITC staining; type: functional, cell-based
[14] = test system: K562; experiment: Induction of apoptosis in human K562 cells assessed as live cells at 0.5 uM after 48 hrs by annexin V-FITC staining (reference value: 96.49%); type: functional
[15] = test system: K562; experiment: Induction of apoptosis in human K562 cells assessed as necrotic cells at 0.5 uM after 48 hrs by annexin V-FITC staining (reference value: 0.15%); type: functional
[16] = test system: K562; experiment: Induction of apoptosis in human K562 cells assessed as late stage apoptotic cells at 0.5 uM after 48 hrs by annexin V-FITC staining (reference value: 0.23%); type: functional
[17] = test system: K562; experiment: Induction of apoptosis in human K562 cells assessed as early stage apoptotic cells at 0.5 uM after 48 hrs by annexin V-FITC staining (reference value: 3.14%); type: functional
[18] = test system: K562; experiment: Induction of apoptosis in human K562 cells assessed as live cells at 5 uM after 48 hrs by annexin V-FITC staining (reference value: 96.49%); type: functional
[19] = test system: K562; experiment: Induction of apoptosis in human K562 cells assessed as necrotic cells at 5 uM after 48 hrs by annexin V-FITC staining (reference value: 0.15%); type: functional
[20] = test system: K562; experiment: Induction of apoptosis in human K562 cells assessed as late stage apoptotic cells at 5 uM after 48 hrs by annexin V-FITC staining (reference value: 0.23%); type: functional
[21] = test system: K562; experiment: Induction of apoptosis in human K562 cells assessed as early stage apoptotic cells at 5 uM after 48 hrs by annexin V-FITC staining (reference value: 3.14%); type: functional
[22] = test system: K562; experiment: Induction of apoptosis in human K562 cells assessed as live cells at 10 uM after 48 hrs by annexin V-FITC staining (reference value: 96.49%); type: functional
[23] = test system: K562; experiment: Induction of apoptosis in human K562 cells assessed as necrotic cells at 10 uM after 48 hrs by annexin V-FITC staining (reference value: 0.15%); type: functional
[24] = test system: K562; experiment: Induction of apoptosis in human K562 cells assessed as late stage apoptotic cells at 10 uM after 48 hrs by annexin V-FITC staining (reference value: 0.23%); type: functional
[25] = test system: K562; experiment: Induction of apoptosis in human K562 cells assessed as early stage apoptotic cells at 10 uM after 48 hrs by annexin V-FITC staining (reference value: 3.14%); type: functional
[26] = test system: K562; experiment: Induction of apoptosis in human K562 cells assessed as early cleavage of caspase-3 at 10 uM after 48 hrs by Western blot analysis; type: functional, cell-based
Outline: (§3)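 K562 cells treated 48 h at 37 °C. Lysed on ice 30 min (HEPES pH 7.9, KCl, EDTA, 0.1% NP-40, Na3VO4, NaF, protease inhibitors), then cleared at 12000 g, 4 °C. Protein measured by Bradford and equal amounts run on SDS–PAGE. Transferred to PVDF and immunoblotted for cleaved caspase-3, cleaved caspase-7 and cleaved PARP.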

[27] = test system: K562; experiment: Induction of apoptosis in human K562 cells assessed as early cleavage of caspase-7 at 10 uM after 48 hrs by Western blot analysis; type: functional, cell-based; outline: as §3
[28] = test system: K562; experiment: Induction of apoptosis in human K562 cells assessed as early cleavage of PARP at 10 uM after 48 hrs by Western blot analysis; type: functional, cell-based; outline: as §3

Chain of Proto-oncogene tyrosine-protein kinase Src (Homo sapiens) (P12931 2-536 limits assumed): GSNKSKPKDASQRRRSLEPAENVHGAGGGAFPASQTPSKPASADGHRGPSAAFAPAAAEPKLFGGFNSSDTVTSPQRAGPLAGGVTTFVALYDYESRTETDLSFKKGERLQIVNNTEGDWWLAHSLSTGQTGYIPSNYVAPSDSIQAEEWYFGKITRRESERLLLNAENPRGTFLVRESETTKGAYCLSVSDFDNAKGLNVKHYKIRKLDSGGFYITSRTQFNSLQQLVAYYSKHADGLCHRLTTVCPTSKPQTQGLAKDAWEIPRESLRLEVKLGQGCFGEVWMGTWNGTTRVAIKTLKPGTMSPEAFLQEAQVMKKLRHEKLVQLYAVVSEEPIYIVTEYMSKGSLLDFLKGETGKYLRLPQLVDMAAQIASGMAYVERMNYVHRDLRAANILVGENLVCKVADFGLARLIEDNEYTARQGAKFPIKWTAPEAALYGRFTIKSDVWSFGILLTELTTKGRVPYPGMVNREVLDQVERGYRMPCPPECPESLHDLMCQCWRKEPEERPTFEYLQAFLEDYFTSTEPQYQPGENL
T1 sequence (P36507 whole entry, looked up): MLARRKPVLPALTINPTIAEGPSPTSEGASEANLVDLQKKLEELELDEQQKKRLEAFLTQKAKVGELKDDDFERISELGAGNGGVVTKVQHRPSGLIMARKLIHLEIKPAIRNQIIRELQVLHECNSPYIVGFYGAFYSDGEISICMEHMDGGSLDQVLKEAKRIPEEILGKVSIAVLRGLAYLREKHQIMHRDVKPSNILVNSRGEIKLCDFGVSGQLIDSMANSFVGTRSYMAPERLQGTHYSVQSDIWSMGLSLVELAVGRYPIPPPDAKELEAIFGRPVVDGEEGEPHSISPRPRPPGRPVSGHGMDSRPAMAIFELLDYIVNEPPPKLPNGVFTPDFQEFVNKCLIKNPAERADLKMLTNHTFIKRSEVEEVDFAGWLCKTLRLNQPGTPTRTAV
T1 sequence (Q02750 whole entry, looked up): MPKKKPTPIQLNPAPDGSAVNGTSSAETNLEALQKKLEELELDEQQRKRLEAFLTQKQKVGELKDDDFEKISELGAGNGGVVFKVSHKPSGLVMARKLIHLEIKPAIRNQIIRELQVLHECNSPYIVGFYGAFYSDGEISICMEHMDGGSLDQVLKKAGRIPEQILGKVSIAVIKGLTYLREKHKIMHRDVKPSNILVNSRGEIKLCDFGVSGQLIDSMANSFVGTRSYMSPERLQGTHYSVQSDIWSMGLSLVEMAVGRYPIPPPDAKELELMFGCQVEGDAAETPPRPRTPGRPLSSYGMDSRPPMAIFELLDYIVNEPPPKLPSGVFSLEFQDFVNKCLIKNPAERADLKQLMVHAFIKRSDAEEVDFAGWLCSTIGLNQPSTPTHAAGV

## O=C(Nc1ccc(Nc2c3ccccc3nc3cc([N+](=O)[O-])ccc23)cc1)Nc1cccc(F)c1
[1]
  IC50: 11.1 µM
[2]
  IC50: > 25 µM

## COc1cccc2c(Nc3ccc(NC(=O)Nc4ccccc4)cc3)c3ccccc3nc12
[1]
  IC50: 0.49 µM
[2]
  IC50: 6.12 µM

## CCc1cccc(NC(=O)Nc2ccc(Nc3c4ccccc4nc4cc([N+](=O)[O-])ccc34)cc2)c1
[1]
  IC50: 8.92 µM
[2]
  IC50: 22.7 µM

## CCc1ccc(NC(=O)Nc2ccc(Nc3c4ccccc4nc4cc([N+](=O)[O-])ccc34)cc2)cc1
[1]
  IC50: 1.86 µM
[2]
  IC50: 14.8 µM

## COc1cccc(NC(=O)Nc2ccc(Nc3c4ccccc4nc4cc([N+](=O)[O-])ccc34)cc2)c1
[1]
  IC50: 4.55 µM
[2]
  IC50: 22.3 µM

## O=C(Nc1ccc(Nc2c3ccccc3nc3cc([N+](=O)[O-])ccc23)cc1)Nc1cccc(Cl)c1
[1]
  IC50: 13.9 µM
[2]
  IC50: > 25 µM

## COc1ccc2nc3cc(Cl)ccc3c(Nc3ccccc3OC)c2c1
[1]
  IC50: 5.8 µM
[2]
  IC50: > 50 µM

## COc1ccc(NC(=O)Nc2ccc(Nc3c4ccccc4nc4cc([N+](=O)[O-])ccc34)cc2)cc1
[1]
  IC50: 7.68 µM
[2]
  IC50: > 25 µM

## CCCc1ccc(NC(=O)Nc2ccc(Nc3c4ccccc4nc4cc([N+](=O)[O-])ccc34)cc2)cc1
[1]
  IC50: 1.56 µM
[2]
  IC50: 14.4 µM

## COc1ccc2c(Nc3ccc(NC(=O)Nc4ccccc4)cc3)c3ccccc3nc2c1
[3]
  inhibition: 59.7%
[4]
  inhibition: 43.2%
[5]
  inhibition: 44.4%
[6]
  inhibition: Dose-dependent effect
[7]
  inhibition: Dose-dependent effect
[8]
  inhibition: Dose-dependent effect
[9]
  inhibition: Dose-dependent effect
[10]
  inhibition: Dose-dependent effect
[11]
  inhibition: Dose-dependent effect
[12]
  Activity: 0.083 M⁻¹
[13]
  Activity: Dose-dependent effect
[14]
  Activity: 96.6%
[15]
  Activity: 0.15%
[16]
  Activity: 0.1%
[17]
  Activity: 6.13%
[18]
  Activity: 85.42%
[19]
  Activity: 0.3%
[20]
  Activity: 0.23%
[21]
  Activity: 14.05%
[22]
  Activity: 37.83%
[23]
  Activity: 0.73%
[24]
  Activity: 6.45%
[25]
  Activity: 54.98%
[1]
  IC50: 4.08 µM
[2]
  IC50: 9.41 µM
[26]
  Activity: Active
[27]
  Activity: Active
[28]
  Activity: Active

## COc1cccc2c(Nc3ccc(NC(=O)Nc4ccccc4)cc3)c3ccc([N+](=O)[O-])cc3nc12
[1]
  IC50: 2.58 µM
[2]
  IC50: 17.6 µM

## CCCCc1ccc(NC(=O)Nc2ccc(Nc3c4ccccc4nc4cc([N+](=O)[O-])ccc34)cc2)cc1
[1]
  IC50: 1.23 µM
[2]
  IC50: 14 µM

## COc1ccc2nc3cc(Cl)ccc3c(Nc3ccc(NC(=O)Nc4ccccc4)cc3)c2c1
[1]
  IC50: 3.42 µM
[2]
  IC50: 9.56 µM

## Cc1cccc(NC(=O)Nc2ccc(Nc3c4ccccc4nc4cc([N+](=O)[O-])ccc34)cc2)c1
[1]
  IC50: 11.6 µM
[2]
  IC50: > 25 µM

## COc1ccc2nc3cc([N+](=O)[O-])ccc3c(Nc3ccc(NC(=O)Nc4ccccc4)cc3)c2c1
[1]
  IC50: 3.79 µM
[2]
  IC50: > 25 µM

## COc1cccc2c(Nc3ccc(NC(=O)Nc4cccc(C(F)(F)F)c4)cc3)c3ccccc3nc12
[1]
  IC50: 1.93 µM
[2]
  IC50: 13.1 µM

## O=C(Nc1ccccc1)Nc1ccc(Nc2c3ccccc3nc3cc([N+](=O)[O-])ccc23)cc1
[1]
  IC50: 3.3 µM
[2]
  IC50: 19.8 µM

## O=C(Nc1ccc(Nc2c3ccccc3nc3cc([N+](=O)[O-])ccc23)cc1)Nc1cccc(C(F)(F)F)c1
[1]
  IC50: 1.2 µM
[2]
  IC50: > 25 µM

## COc1ccccc1NC(=O)Nc1ccc(Nc2c3ccccc3nc3cc([N+](=O)[O-])ccc23)cc1
[1]
  IC50: 4.51 µM
[2]
  IC50: 19.4 µM

## Cc1ccc(NC(=O)c2ccc(CN3CCN(C)CC3)cc2)cc1Nc1nccc(-c2cccnc2)n1 [IMATINIB]
[1]
  IC50: 0.53 µM
[2]
  IC50: > 25 µM
